Experimental data as given in ChEMBL document CHEMBL1128497, “Synthesis and in vitro and in vivo antitumor activity of a series of trans platinum antitumor complexes” (J Med Chem, 1995).
“And” between values parts separate entries of the source, which are not always exact repeats. Equal values may be shown once. The source made the active and inactive calls. No cut-off for these calls is given here.

Columns and labels:
[1] = test system: 41M; assay: In vitro antitumor activity against 41McisR cell line.; type: functional, cell-based, Homo sapiens
Summary of the method: (§1)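 Human ovarian carcinoma monolayers were grown in DMEM with 10% FCS, insulin and hydrocortisone under 10% CO2. Cells were seeded at 5 × 10^3–1 × 10^4 per well and left to attach overnight. Drugs were freshly dissolved in 0.9% saline (1 mM or 500 μM stocks) and added to quadruplicate wells for 96 h. Cell mass was read by SRB staining. IC50 values are means of at least two experiments.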

[2] = test system: Mus musculus; assay: In Vivo Antitumor activity against the acquired cisplatin-resistant ADJ/PC6 Plasmacytoma (ADJ/PC6cisR) in mice; type: ADME, organism-based
[3] = test system: A2780; assay: In vitro antitumor activity against A2780 cell line.; type: functional, cell-based, Homo sapiens; summary of the method: as §1
[4] = test system: CH1; assay: In vitro antitumor activity against CH1cisR cell line.; type: functional, cell-based, Homo sapiens; summary of the method: as §1
[5] = test system: SK-OV-3; assay: In vitro antitumor activity against SK-OV-3 cell line.; type: functional, cell-based, Homo sapiens; summary of the method: as §1
[6] = In vivo antitumor activity by i.p. administration against murine ADJ/PC6 (sc) plasmacytoma.; type: ADME, organism-based; settings: mouse, ip
[7] = test system: CH1; assay: (§2) In vitro antitumor activity against CH1 cell line.; type: functional, cell-based, Homo sapiens; summary of the method: as §1
[8] = test system: A2780; assay: In vitro antitumor activity against A2780cisR cell line.; type: functional, cell-based, Homo sapiens; summary of the method: as §1
[9] = test system: 41M; assay: In vitro antitumor activity against 41M cell line.; type: functional, cell-based, Homo sapiens; summary of the method: as §1
[10] = test system: CH1; assay: Resistant factor, determined between IC50 of resistant line to that of CHcisR cell line; type: functional, cell-based; settings: Homo sapiens; CH1cisR
Summary of the method: (§3)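 Resistance factor is the IC50 in the cisplatin-resistant subline divided by the IC50 in its parent line. IC50s came from a 96 h SRB cytotoxicity assay run in quadruplicate wells.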

[11] = test system: A2780; assay: Resistant factor determined between IC50 of resistant line to that of parental A2780 cell line; type: functional, cell-based; settings: Homo sapiens; summary of the method: as §3
[12] = test system: Mus musculus; assay: In Vivo Antitumor activity by ip administration against Murine ADJ/PC6 (sc) Plasmacytoma in mice; type: functional, organism-based; settings: Plasma
Summary of the method: (§4)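 ADJ/PC6 plasmacytoma (or its cisplatin-resistant subline) was implanted sc as 1 mm3 fragments. On day 20 mice received a single ip injection of drug as a sonicated suspension in arachis oil, at halving doses. Ten days later tumors were dissected and weighed against controls. […] Therapeutic index is MTD/ED90, alongside LD50.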

[13] = test system: 41M; assay: Resistant factor was determined between IC50 of cisplatin-resistant human tumor cell lines to that of […] cell line; type: functional, cell-based; summary of the method: as §3
[14] = test system: Mus musculus; assay: Ability to inhibit Antitumor activity against PXN/109T/C Human Ovarian Cracinoma xenograft in mice at dose 20 mg/kg by ip administration; type: functional, organism-based; set-up: dose 20 mg/kg
Summary of the method: (§5)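 Human ovarian carcinoma xenografts were grown subcutaneously in female Balb C nude mice. Tumors were measured weekly until they doubled their starting volume. Growth delay is the difference in doubling time between treated and control tumors.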

[15] = test system: Mus musculus; assay: Ability to inhibit Antitumor activity against PXN/109T/CC Human Ovarian Cracinoma xenograft in mice at dose 50 mg/kg by ip administration; type: functional, organism-based; set-up: dose 50 mg/kg; summary of the method: as §5
[16] = test system: Mus musculus; assay: Ability to inhibit Antitumor activity against PXN/109T/C Human Ovarian Cracinoma xenograft in mice at dose 10 mg/kg by ip administration; type: functional, organism-based; set-up: dose 10 mg/kg; summary of the method: as §5
[17] = test system: Mus musculus; assay: Ability to inhibit Antitumor activity against PXN/109T/CC Human Ovarian Cracinoma xenograft in mice at dose 8 mg/kg by ip administration; type: functional, organism-based; set-up: dose 8 mg/kg; summary of the method: as §5
[18] = test system: CH1; assay: as §2; type: functional, cell-based, Homo sapiens; summary of the method: as §1; remark: listed apart in the source
[19] = test system: Mus musculus; assay: In Vivo Antitumor activity by ip administration against Murine ADJ/PC6 (sc) Plasmacytoma in mice; - = 90% tumor inhibition not obtained; type: functional, organism-based; settings: Plasma; summary of the method: as §4
[20] = test system: Mus musculus; assay: Ability to inhibit Antitumor activity against HX/110 Human Ovarian Cracinoma xenograft in mice at dose 2 mg/kg by ip administration; type: functional, organism-based; set-up: dose 2 mg/kg; summary of the method: as §5
[21] = test system: Mus musculus; assay: Ability to inhibit Antitumor activity against PXN/100 Human Ovarian Cracinoma xenograft in mice at dose 4 mg/kg by ip administration; type: functional, organism-based; set-up: dose 4 mg/kg; summary of the method: as §5
[22] = test system: Mus musculus; assay: Ability to inhibit Antitumor activity against PXN/109T/C Human Ovarian Cracinoma xenograft in mice at dose 2 mg/kg by ip administration; type: functional, organism-based; set-up: dose 2 mg/kg; summary of the method: as §5
[23] = test system: Mus musculus; assay: Ability to inhibit Antitumor activity against PXN/100 Human Ovarian Cracinoma xenograft in mice at dose 2 mg/kg by ip administration; type: functional, organism-based; set-up: dose 2 mg/kg; summary of the method: as §5
[24] = test system: Mus musculus; assay: Ability to inhibit Antitumor activity against PXN/109T/CC Human Ovarian Cracinoma xenograft in mice at dose 2 mg/kg by ip administration; type: functional, organism-based; set-up: dose 2 mg/kg; summary of the method: as §5
[25] = test system: Mus musculus; assay: Ability to inhibit Antitumor activity against OVCAR-3 Human Ovarian Cracinoma xenograft in mice at dose 4 mg/kg by ip administration; type: functional, organism-based; set-up: dose 4 mg/kg; summary of the method: as §5
[26] = test system: Mus musculus; assay: Ability to inhibit Antitumor activity against OVCAR-3 Human Ovarian Cracinoma xenograft in mice at dose 2 mg/kg by ip administration; type: functional, organism-based; set-up: dose 2 mg/kg; summary of the method: as §5
[27] = test system: Mus musculus; assay: Ability to inhibit Antitumor activity against SKOV-3 Human Ovarian Cracinoma xenograft in mice at dose 4 mg/kg by ip administration; type: functional, organism-based; set-up: dose 4 mg/kg; summary of the method: as §5
[28] = test system: Mus musculus; assay: Ability to inhibit Antitumor activity against PXN/109T/C Human Ovarian Cracinoma xenograft in mice at dose 4 mg/kg by ip administration; type: functional, organism-based; set-up: dose 4 mg/kg; summary of the method: as §5

Substance	IC50 [1]	IC50 [3]	IC50 [4]	IC50 [5]	LD50 [6]	IC50 [7]	IC50 [8]	IC50 [9]	RF [10]	RF [11]	ED90 [12]	RF [13]	other results
CISPLATIN [listing 1 of 2 here]	1200 nM	330 nM	710 nM	4400 nM	11.3 mg/kg	110 nM	5200 nM	260 nM	–	–	–	–	LD50 [2]: 11 mg/kg
trans-a-Ammine-b,d-dichloro-c,e-dihydroxo-f-(exo-2-aminonorbornane)-platinium (IV) [listing 1 of 2 here]	–	–	–	–	–	–	–	–	1.2	12	4.9 mg/kg	1	–
trans-a-Ammine-b,d-dichloro-c,e-dihydroxy-f-(benzylamine)-platinium (IV)	–	–	–	–	–	–	–	–	1.7	4	22 mg/kg	1	Growth delay [14]: 8.3 days
trans-a-Ammine-b,d-dichloro-c,e-dihydrooxy-f-(Morphiline)-platinium (IV)	–	–	–	–	–	–	–	–	1.6	4.3	94 mg/kg	2.1	–
AMMONIO(DICHLORO)PLATINUM(CYCLOHEXYL)AMMONIUM	–	–	–	–	–	–	–	–	–	–	1.4 mg/kg	–	–
trans-a-Ammine-b,d-dichloro-c,e-dihydroxo-f-(1,1,3,3-tetramethyl butylamine)-platinium (IV) [listing 1 of 2 here]	–	–	–	–	–	–	–	–	1.5	5.5	9.6 mg/kg	2.1	–
trans-a,f-Dichloro-b,d-bis(cyclohexylamine)-c,e-dihydroxo-platinium (IV)	–	–	–	–	–	–	–	–	1.1	4	40 mg/kg	1.5	Growth delay [15]: 1.8 days
trans-a-ammine-b,d-dichloro-f-(2-methyl1-2-propylamine)-c,e-dihydroxoplatinium (IV) [listing 1 of 2 here]	–	–	–	–	–	–	–	–	–	–	4.9 mg/kg and 4.7 mg/kg	–	Growth delay [16]: 13.4 days
trans-a-Ammine-b,d-dichloro-c,e-dihydroxo-f-(N-methylcyclohexylamine)-platinium (IV)	–	–	–	–	–	–	–	–	2.2	3.7	9.4 mg/kg	0.7	Growth delay [17]: 1.1 days
trans-Amminetetrachloro(pyridine)-platinium (IV)	4100 nM	3200 nM	4800 nM	14500 nM	> 100 mg/kg	4700 nM	5600 nM	5300 nM	–	–	–	–	–
trans-a-Ammine-b,d-dichloro-c,e-dihydroxo-f-(1,1,3,3-tetramethyl butylamine)-platinium (IV) [listing 2 of 2 here]	1000 nM	400 nM	550 nM	1800 nM	29 mg/kg	360 nM	2200 nM	480 nM	–	–	–	–	–
CISPLATIN [listing 2 of 2 here]	–	–	–	–	–	–	–	–	–	–	1.6 mg/kg	–	–
trans-a-ammine-b,d-dichloro-f-(cyclohexylamine)-c,e-bis-(ethylcarbamato)platinium (IV)	–	–	–	–	–	–	–	–	1.2	3.3	185 mg/kg	0.7	–
trans-a-ammine-b,d-dichloro-f-(2-methyl1-2-propylamine)-c,e-dihydroxoplatinium (IV) [listing 2 of 2 here]	8000 nM and 900 nM	800 nM and 210 nM	3400 nM and 1620 nM	34000 nM and 4700 nM	35.5 mg/kg and 35 mg/kg	740 nM	8500 nM and 4200 nM	4500 nM and 1100 nM	–	–	–	–	IC50 [18]: 1100 nM
trans-a-Ammine-b,d-dichloro-c,e-dihydroxo-f-(exo-2-aminonorbornane)-platinium (IV) [listing 2 of 2 here]	1500 nM	250 nM	1700 nM	4400 nM	17.5 mg/kg	1400 nM	3000 nM	1400 nM	–	–	–	–	–
TRANSPLATIN [listing 1 of 2 here]	–	–	–	–	–	–	–	–	–	–	–	–	ED90 [19]: inactive
trans-a-ammine-b,d-dichloro-f-(cyclohexylamine)-c,e-dihydroxoplatinium (IV)	–	–	–	–	–	–	–	–	–	–	–	–	Growth delay [20]: 25.5 days; Growth delay [21]: 63.7 days; Growth delay [22]: 17 days; Growth delay [23]: 23.9 days; Growth delay [24]: 5.4 days; Growth delay [25]: 16.8 days; Growth delay [26]: 12 days; Growth delay [27]: 7 days
AMMONIO(DICHLORO)[DI(METHYLCARBONYLOXY)]PLATINUM(CYCLOHEXYL)AMMONIUM	1200 nM	300 nM	1500 nM	4800 nM	35 mg/kg	1100 nM	3000 nM	1300 nM	–	–	–	–	–
trans-Amminetetrachloro(quinuclidine)-platinium (IV)	–	–	–	–	–	–	–	–	1	1.1	–	1	Growth delay [28]: 0 days
trans-a-Ammine-b,d-dichloro-c,e-dihydrooxy-f-(cyclopentylamine)-platinium (IV) [listing 1 of 2 here]	1300 nM	950 nM	1900 nM	7000 nM	15 mg/kg	1100 nM	5200 nM	1100 nM	–	–	–	–	–
TRANSPLATIN [listing 2 of 2 here]	70000 nM	32000 nM	68500 nM	255000 nM	32 mg/kg	30000 nM	260000 nM	57000 nM	–	–	–	–	–
trans-a-Ammine-b,d-dichloro-c,e-dihydrooxy-f-(cyclopentylamine)-platinium (IV) [listing 2 of 2 here]	–	–	–	–	–	–	–	–	1.7	5.5	2.5 mg/kg	1.2	–
